The text below walks through data of ChEMBL document CHEMBL1125005, “Synthesis, biological profile, and quantitative structure-activity relationship of a series of novel 3-hydroxy-3-methylglutaryl coenzyme A reductase inhibitors” (J Med Chem, 1990).

Assay [1] deals with T1, 3-hydroxy-3-methylglutaryl-coenzyme A reductase (Rattus norvegicus) (UniProt P51639).
T1 sequence (whole entry): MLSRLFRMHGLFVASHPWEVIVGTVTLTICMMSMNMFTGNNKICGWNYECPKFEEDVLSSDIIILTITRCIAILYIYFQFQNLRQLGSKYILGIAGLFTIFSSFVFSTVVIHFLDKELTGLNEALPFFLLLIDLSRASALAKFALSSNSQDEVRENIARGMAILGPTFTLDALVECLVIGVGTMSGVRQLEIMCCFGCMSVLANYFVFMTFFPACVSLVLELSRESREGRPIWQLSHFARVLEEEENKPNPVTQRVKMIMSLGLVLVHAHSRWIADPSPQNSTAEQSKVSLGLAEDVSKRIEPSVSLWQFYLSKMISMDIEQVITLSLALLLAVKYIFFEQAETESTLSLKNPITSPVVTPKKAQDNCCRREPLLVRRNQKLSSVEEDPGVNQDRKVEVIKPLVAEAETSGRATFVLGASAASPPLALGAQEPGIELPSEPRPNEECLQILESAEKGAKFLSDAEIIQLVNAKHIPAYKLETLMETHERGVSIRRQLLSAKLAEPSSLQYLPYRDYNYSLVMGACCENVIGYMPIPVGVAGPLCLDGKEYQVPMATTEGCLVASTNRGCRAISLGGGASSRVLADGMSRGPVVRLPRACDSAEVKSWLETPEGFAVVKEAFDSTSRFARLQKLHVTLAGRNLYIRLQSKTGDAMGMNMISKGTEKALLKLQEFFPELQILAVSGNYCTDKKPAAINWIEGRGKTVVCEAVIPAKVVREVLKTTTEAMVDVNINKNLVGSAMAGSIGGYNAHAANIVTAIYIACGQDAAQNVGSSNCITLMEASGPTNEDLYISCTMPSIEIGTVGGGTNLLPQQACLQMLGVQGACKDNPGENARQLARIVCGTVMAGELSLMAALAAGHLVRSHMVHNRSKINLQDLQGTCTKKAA
In words: The compound was tested for the relative potency with respect to standard compound BMY-21950.

Assay [2] deals with T2, 3-hydroxy-3-methylglutaryl-coenzyme A reductase (Rattus norvegicus, UniProt P51639).
T2 sequence (P51639 whole entry): T1 sequence (whole entry)
In words: In vitro inhibitory activity was measured against rat liver HMG-CoA reductase. In outline: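 Enzyme: intact, fully activated rat liver microsomal HMG-CoA reductase, 50–100 μg protein in buffer A (50 mM imidazole HCl, 250 mM NaCl, 1 mM EDTA, 1 mM EGTA, 5 mM DTT, pH 7.2). Preincubated with inhibitor for 10 min at 37 °C. d,l-[3-14C]HMG-CoA (0.33 mM) and NADPH (3.0 mM) then added. [14C]mevalonate formation measured. IC50 from linear regression of % inhibition vs log concentration, ≥4 dilutions in duplicate.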

The target in assay [3] is T2, 3-hydroxy-3-methylglutaryl-coenzyme A reductase. Description: (§1) In vitro inhibitory activity was measured against rat liver HMG-CoA reductase using [2-14C]-acetate incorporation. In outline:
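Parenchymal hepatocytes from chow-fed male Wistar rats (180–280 g), collagenase-perfused, viability >95%. Cells held at 100 mg wet weight/2.0 mL in MEM with bicarbonate/HEPES, pH 7.4, 2% BSA, under 95% O2/5% CO2. Preincubated with inhibitor for 15 min, with DMSO at 0.5% final for lactones. [2-14C]acetate then added for 60 min at 37 °C. 14C in 3β-hydroxysterols counted.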

The species named for assay [4] is Rattus norvegicus. Description: In vitro inhibitory potency for cholesterol synthesis was measured in rat ileum. The assay is classed as functional.
The species named for assay [5] is Rattus norvegicus. Description: In vitro inhibitory potency for cholesterol synthesis was measured in rat testes. The assay is classed as functional, Testis. The method, boiled down: (§2)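 Rat spleen and testes cell dispersions, prepared nonenzymatically. Na-salt inhibitors were preincubated with cells for 15 min under the hepatocyte conditions. [14C]acetate (45–55 μCi per μmol, 5 μCi per mL) was then incorporated for 60 min. Sterol IC50 is reported as a ratio to the IC50 in rat hepatocytes.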

The species entered for assay [6] is Rattus norvegicus. Description: In vitro inhibitory potency for cholesterol synthesis was measured in rat adrenals. Format: functional, Adrenal gland.
Assay [7] is filed under the species Bos taurus. Description: In vitro inhibitory potency for cholesterol synthesis was measured in bovine lens epithelial cell cultures.
For assay [8], the species on record is Rattus norvegicus. Description: In vitro inhibitory potency for cholesterol synthesis was measured in rat spleen. Format: functional. In outline: as §2
In assay [9] the target is T2, 3-hydroxy-3-methylglutaryl-coenzyme A reductase. The assay is described as §1. In outline:
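Parenchymal hepatocytes from chow-fed male Wistar rats (180–280 g), collagenase-perfused, viability >95%. Cells held at 100 mg wet weight/2.0 mL in MEM with bicarbonate/HEPES, pH 7.4, 2% BSA, under 95% O2/5% CO2. Preincubated with inhibitor for 15 min, with DMSO at 0.5% final for lactones. [2-14C]acetate then added for 60 min at 37 °C. 14C in 3β-hydroxysterols counted. IC50 by regression from ≥4 concentrations; mean of n experiments.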
This is another data set of the same source.

One may read the IC50 as the concentration needed to halve the response being measured. Read a low IC50 as higher potency.

For the compound `CC(C)(C)n1nnc(C(/C=C/[C@@H](O)C[C@@H](O)CC(=O)O)=C(c2ccc(F)cc2)c2ccc(F)cc2)n1` (stereo in doubt; 49) [listing 1 of 2 here], in [1], the Relative potency is 1.
In [2], `Cn1nnnc1C(/C=C/[C@@H](O)C[C@@H](O)CC(=O)O)=C(c1ccccc1)c1ccccc1` showed an IC50 of 190 nM. In assay [1], this compound came in with a Relative potency of 0.1.
The corresponding values for `COc1ccc(C(=C(/C=C/[C@@H](O)C[C@@H](O)CC(=O)O)c2nnnn2C)c2ccc(OC)cc2)cc1` are 1400 nM and 0.014.
`Cn1nnc(C(/C=C/[C@@H](O)C[C@@H](O)CC(=O)O)=C(c2ccc(F)cc2)c2ccc(F)cc2)n1` displayed an IC50 in [2] of 30000 nM. In [1], the Relative potency was determined as 0.00063.
Consider `CC(C)n1nnnc1C(/C=C/[C@@H](O)C[C@@H](O)CC(=O)O)=C(c1ccc(F)cc1)c1ccc(F)cc1`, for which the IC50 in [2] stood at 14000 nM. Besides, the Relative potency in [1] was found to be 0.0014.
As to `O=C(O)C[C@H](O)C[C@H](O)/C=C/C(=C(c1ccc(F)cc1)c1ccc(F)cc1)C1N=NN=N1`, half-maximal inhibition in assay [2] (IC50) required 330 nM. In assay [1], this compound gave a Relative potency of 0.0058.
As for `Cn1nnnc1C(/C=C/[C@@H](O)C[C@@H](O)CC(=O)O)=C(c1ccc(F)cc1)c1ccc(F)cc1` (stereo in doubt; 3a), the Relative potency in [1] amounted to 0.43.
In assay [2], `Cc1cc(C(=C(/C=C/[C@@H](O)C[C@@H](O)CC(=O)O)c2nnnn2C)c2ccc(F)c(C)c2)ccc1F` had an IC50 of 160 nM. Further, the Relative potency in assay [1] was determined as 0.12.
In assay [2], `Cc1ccc(C(=C(/C=C/[C@@H](O)C[C@@H](O)CC(=O)O)c2nnnn2C)c2ccc(C)cc2C)c(C)c1` yielded an IC50 of 1600 nM. The same compound yielded a Relative potency in assay [1] of 0.012.
In turn, `CCn1nnc(C(/C=C/[C@@H](O)C[C@@H](O)CC(=O)O)=C(c2ccc(F)cc2)c2ccc(F)cc2)n1` gave an IC50 in assay [2] of 200000 nM. In [1], the Relative potency came out at 9.1e-05.
The corresponding values for `Cn1nnnc1C(C=C=C[C@@H](O)C[C@@H](O)CC(=O)O)=C(c1ccc(F)cc1)c1ccc(F)cc1` are 5700 nM and 0.0033.
In turn, `CC(C)(C)n1nnc(C(/C=C/[C@@H](O)C[C@@H](O)CC(=O)O)=C(c2ccc(F)cc2)c2ccc(F)cc2)n1` (stereo in doubt; 49) [listing 2 of 2 here] returned an IC50 in assay [2] of 19 nM.
In assay [2], `CC(/C=C/[C@@H](O)C[C@@H](O)CC(=O)O)=C(c1ccc(F)cc1)c1ccc(F)cc1` gave a concentration for half-maximal inhibition (IC50) of 7900 nM. The same compound returned a Relative potency in assay [1] of 0.0024.
The compound `CC(C)n1nnnc1C(C=C=C[C@@H](O)C[C@@H](O)CC(=O)O)=C(c1ccc(F)cc1)c1ccc(F)cc1` showed a concentration for half-maximal inhibition (IC50) in assay [2] of 130000 nM. Moreover, the Relative potency in [1] amounted to 0.00015.
With `Cc1cc(F)ccc1C(=C(/C=C/[C@@H](O)C[C@@H](O)CC(=O)O)c1nnnn1C)c1ccc(F)cc1C`, it took 29 nM to reach half-maximal inhibition in [2] (IC50). The compound also showed a Relative potency in assay [1] of 0.67.
The corresponding values for `N#CC(/C=C/[C@@H](O)C[C@@H](O)CC(=O)O)=C(c1ccc(F)cc1)c1ccc(F)cc1` are 8000 nM and 0.0024.
As for `CC(C)C(/C=C/[C@@H](O)C[C@@H](O)CC(=O)O)=C(c1ccc(F)cc1)c1ccc(F)cc1`, the IC50 in [2] is 230 nM. This compound also registered a Relative potency in [1] of 0.095.
As for `CC[C@H](C)C(=O)O[C@H]1C[C@@H](C)C=C2C=C[C@H](C)[C@H](CC[C@@H]3C[C@@H](O)CC(=O)O3)[C@H]21` [LOVASTATIN], the IC50 stood at 32 nM in [3] and 27 nM in [2]. The IC50 ratio in [4] stood at 1.2; in assay [5] it was 1.3; in assay [6], 1; in assay [7], 1.6; in assay [8] it was 1.2. The compound also registered a Relative potency in assay [1] of 0.71.
As to `Cn1nnnc1C(/C=C/[C@@H](O)C[C@@H](O)CC(=O)O)=C(\c1ccccc1)c1ccc(F)cc1`, the IC50 in assay [2] amounted to 44 nM. In assay [1], this compound registered a Relative potency of 0.43.
In the case of `Cn1nnnc1C(/C=C/[C@@H](O)C[C@@H](O)CC(=O)[O-])=C(c1ccc(F)cc1)c1ccc(F)cc1.[Na+]` (stereo in doubt; 3a), the IC50 in assay [9] was determined as 21 nM; in assay [2] it was 43 nM. For the same compound, the IC50 ratio is reported as 129 in assay [4]; 86 in assay [5]; 76 in [6]; 144 in assay [7]; 149 in assay [8].
`CC(C)(C)n1nnc(C(/C=C/[C@@H](O)C[C@@H](O)CC(=O)O)=C(c2ccc(F)cc2)c2ccc(F)cc2)n1` (stereo in doubt; 47) [listing 1 of 2 here] displayed a Relative potency in assay [1] of 0.005.
In turn, `Cn1nnnc1C(/C=C/[C@@H](O)C[C@@H](O)CC(=O)O)=C(c1ccc(F)cc1)c1ccc(F)cc1` (stereo in doubt; 48) showed an IC50 in assay [2] above 300000 nM.
Consider `CC(C)(C)n1nnc(C(/C=C/[C@@H](O)C[C@@H](O)CC(=O)O)=C(c2ccc(F)cc2)c2ccc(F)cc2)n1` (stereo in doubt; 47) [listing 2 of 2 here], for which the midpoint of inhibition in assay [2], the IC50, lay at 3700 nM.
`CC(C)n1nnc(C(/C=C/[C@@H](O)C[C@@H](O)CC(=O)O)=C(c2ccc(F)cc2)c2ccc(F)cc2)n1` registered an IC50 in assay [2] above 300000 nM. The same compound registered a Relative potency in assay [1] below 6e-05.
Consider `CCn1nnnc1C(/C=C/[C@@H](O)C[C@@H](O)CC(=O)O)=C(c1ccc(F)cc1)c1ccc(F)cc1`, for which, in [2], the IC50 was determined as 1100 nM. The Relative potency in assay [1] was 0.017.
Turning to `Cc1ccc(C(=C(/C=C/[C@@H](O)C[C@@H](O)CC(=O)O)c2nnnn2C)c2ccc(C)cc2F)c(F)c1`, the IC50 in assay [2] was 580 nM. Moreover, the Relative potency in assay [1] was determined as 0.032.
With `Cc1ccc(C(=C(/C=C/[C@@H](O)C[C@@H](O)CC(=O)O)c2nnnn2C)c2ccc(C)cc2)cc1`, the IC50 in assay [2] was 1300 nM. Further, the Relative potency in assay [1] was 0.015.
For `Cn1nnnc1C(/C=C/[C@@H]1C[C@@H](O)CC(=O)O1)=C(c1ccc(F)cc1)c1ccc(F)cc1`, half-maximal inhibition in [3] (IC50) required 24 nM. In other words, the double-digit nanomolar range.
